Granule exo inh: lytic granule exocytosis inhibition | TALL-104 LAMP-1 surface exposure, flow cytometry; cells stimulated with thapsigargin and PMA | inhibition, % at 10 µM | 0.66% of 360,000 active;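 active = inhibition above about 55%, limit read from the data; inconclusive = no clear call, values can overlap the other calls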
MC4R barr agon: agonists of human melanocortin 4 receptor (MC4R) beta-arrestin | U2OS MC4R beta-arrestin complementation, luminescence; percent of melanotan II response, DMSO zero | activation, % at 8.9 µM | AID 540308 | 0.98% of 360,000 active | P32245;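 active = activation above a per-plate cutoff, the mean activation of sample wells on that plate plus 3 SD, cut at about 8% in these data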
Target sequence (P32245 whole entry, looked up): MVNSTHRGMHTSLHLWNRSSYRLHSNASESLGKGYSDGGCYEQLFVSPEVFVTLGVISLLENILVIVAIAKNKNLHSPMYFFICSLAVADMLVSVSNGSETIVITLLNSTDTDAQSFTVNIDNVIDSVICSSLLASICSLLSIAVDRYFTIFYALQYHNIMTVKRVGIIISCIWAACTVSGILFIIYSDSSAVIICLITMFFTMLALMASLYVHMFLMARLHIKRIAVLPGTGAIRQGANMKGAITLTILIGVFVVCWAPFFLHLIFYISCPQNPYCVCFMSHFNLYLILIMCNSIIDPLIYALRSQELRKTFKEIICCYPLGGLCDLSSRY
Myeloid diff 2: promotes myeloid progenitor differentiation; ER-HoxA9 myeloid progenitors, lysozyme-GFP differentiation, flow cytometry; calls only at 10 µM; 1% of 360,000 active; AID 624256;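 active = normalized GFP-positive differentiation at or above the plate's own cutoff, the solvent-only control mean plus 3 SD; inconclusive = no clear call, values can overlap the other calls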;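 also: cells exposed to compound for four days before flow analysis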
EBI2 antag: antagonists of human EBI2 receptor; EBI2 beta-arrestin recruitment, luminescence, 7a,25-OHC stimulated; 0.81% of 360,000 active; P32249; AID 651636; inhibition, % at 5 µM; in the data active = inhibition above about 38%;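 also: enzyme fragment complementation signal reports receptor beta-arrestin coupling in cells; 0% = agonist plus DMSO wells and 100% = wells without agonist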
MC4R antag cAMP: human MC4R antagonism in cAMP assay; P32245; MC4R-expressing cells, MTII-stimulated cAMP, LANCE TR-FRET; inhibition, % at 6.5 µM; 0.48% of 360,000 active;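 active = inhibition above its plate's cutoff, the mean of tested wells on that plate plus 3 SD, cut at about 29% in these data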;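 also: 0% = Melanotan II alone and 100% = Melanotan II plus saturating MCL0020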
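material = U2OS cells stably expressing human melanocortin 4 receptor (MC4R) | also added = Melanotan II challenge | dosing = single nominal compound dose of 6.5 µM | detection = TR-FRET with Eu-cAMP and labeled anti-cAMP, 671 nm | replication = singlicate | timing = compound 30 min, challenge 1 h, detection 1 h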
MC4R barr conf: human MC4R beta-arrestin agonism confirmation | shares compounds with MC4R barr agon | U2OS MC4R beta-arrestin recruitment, luminescence; scaled DMSO 0%, Melanotan II 100% | activation, % at 8.9 µM | 31% of 2,400 active | AID 602192;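 active = mean activation across replicates above the hit cutoff set in the earlier primary screen, cut at about 8% in these data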
MOR DOR agonist: counter-screen for MC4R agonists: agonists of mu-delta opioid heterodimer | U2OS PathHunter beta-arrestin, beta-gal luminescence; percent of deltorphin B response, DMSO zero | 5.8% of 2,400 active | AID 602194 | activation, % at 9.2 µM | shares compounds with MC4R barr agon;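 active = mean activation across replicates exceeds the hit threshold derived in the earlier primary screen, cut at about 18% in these data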;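 also: 100% = deltorphin B at 0.9 µM final and 0% = DMSO alone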
* hit, by the source's call; i = inactive; ? = inconclusive; . = not tested or not shown; + = active, no number. The list is not random: actives were taken first. Their share in the collection is about 3.7%.

SMILES	Granule exo inh	MC4R barr agon	Myeloid diff 2	EBI2 antag	MC4R antag cAMP	MC4R barr conf	MOR DOR agonist
O=c1[nH]ncc(NCc2ccc(Cl)cc2)c1Cl	0	0	i	-9	10	.	.
Clc1ccc(CSc2cnnc3ccccc23)cc1Cl	3	13*	i	15	-9	3	3
O=C1CC(c2ccc(O)cc2)Oc2cc(O)cc(O)c21 (centres undefined)	-2	0	i	-4	17	.	.
N#Cc1c(-c2cccc(Br)c2)cc(-c2cccnc2)nc1N	1	32*	i	15	9	6	16
COc1ccc(C(=O)Nc2ccccc2-c2nnn(CC(=O)NCc3ccco3)n2)cc1	1	11*	i	10	12	10*	8
CC(C)(C)NC(=O)COC(=O)CCC(=O)c1cccs1	-1	1	i	-3	7	.	.
Cc1ccc(Sc2ccc(NC(=O)CCl)cc2)cc1C	-4	19*	i	10	14	17*	6
N#C/C(=C\c1ccc(-c2ccc(F)cc2)o1)C(=O)Nc1nc(-c2cccs2)cs1	-4	39*	i	19	12	19*	1
CCn1c(SCC(=O)NNC(=O)Cc2ccccc2)nnc1-c1ccccc1	-6	-1	i	-3	13	.	.
O=C(c1cccc(S(=O)(=O)Nc2ccc(F)cc2)c1)N1CCOCC1	-2	0	i	-8	0	.	.
NC(Cc1ccc(F)cc1)c1csc(Nc2cc(Oc3ccccc3)ncn2)n1 (centres undefined)	11	13*	i	0	-3	14*	12
COc1ccc(S(=O)(=O)N2C3CCC2CC(NC(=O)NC2CCCCC2)C3)cc1 (centres undefined)	-2	-1	i	3	3	.	.
CCCCCc1nnc(NC(=O)CN2C(=O)C3CCCCC3C2=O)s1 (centres undefined)	-1	2	?	-6	-4	.	.
Cc1ccccc1N1CCN(C(=S)c2ccccc2)CC1	2	1	i	-4	-4	.	.
O=[N+]([O-])c1ccc(S(=O)(=O)N2CCN=C2SCc2ccc(F)cc2)cc1	1	11*	i	9	2	4	8
CCOC(=O)c1sc2ccccc2c1OC(=O)c1ccc(C)cc1	2	14*	i	-25	5	7	8
Cc1cccc(C(=O)Nc2ccc(O)c3c(=O)cc(-c4ccccc4Cl)oc23)c1	-2	17*	i	-14	7	0	3
COc1cccc(N2CCN(CC(=O)C34CC5CC(CC(C5)C3)C4)CC2)c1	-1	-1	i	-9	7	.	.
CC12CN(C(=S)Nc3ccccc3)CC(C)(CN(C(=S)Nc3ccccc3)C1)C2=O	4	-1	i	-1	-3	.	.
O=c1oc2ccccc2nc1/C=C(\O)c1ccc(Br)cc1	-4	0	i	0	-5	.	.
CCOc1ccc(C(=O)Nc2ccc(NC(=O)c3ccco3)c(Cl)c2)cc1Cl	1	36*	i	-18	-8	3	19*
COc1ccc(-c2cc(=O)oc3c(C)c(OCC(=O)Nc4cccnc4)ccc23)cc1	-4	-3	i	19	3	.	.
CCOc1ccc(-c2cc(C(=O)NCc3ccc(C(F)(F)F)cc3)[nH]n2)c(C)c1	0	13*	i	19	1	1	8
OCCN(CCO)c1ccc(C(c2ccccc2Cl)c2ccc(N(CCO)CCO)cc2Cl)c(Cl)c1	-1	14*	i	1	9	9.6*	3
COc1ccccc1COC(=O)C(NC(=O)c1ccc(C)cc1)C(C)C (centres undefined)	3	-3	i	0	6	.	.
Cc1cccc(C(=O)O/N=C(\N)c2ccc(Cl)cc2)c1	11	0	i	-6	-1	.	.
Cc1ccc(NC(=O)c2cc(-c3cccc(O)c3)on2)cc1C	-3	9.6*	i	16	5	-1	8

High-throughput results from PubChem BioAssay.
